Measured values as given in article PMC9200134 (Chemical Science, 2022).

Tests used:
[1] = at 3.3 μM; cited from earlier work
[2] = system: lung (A549) cancer cell line; assay: SRB cytotoxicity assay in 2D monolayers, dark vs green light; type: cell-based, human; settings: read-out: EC50 (cell growth inhibition); A549 2D, dark (0 J cm^−2)
Method in brief: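 Cells were given test compound for 24 h. They were then irradiated (520 nm, 15 min, 21 mW cm−2, 19 J cm−2) or kept dark, and incubated a further 48 h. Cells were fixed in 10% TCA for 48 h at 4 °C and stained with 0.6% SRB. Absorbance was averaged over triplicate wells and viability taken relative to untreated wells. There were three biological replicates from different passages.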

[3] = system: wild type zebrafish embryos; settings: intravenous or retro-orbital injection, embryo type not stated; cited from earlier work
[4] = reference value, aerated CD3OD; cited from earlier work

Compound: N.N.[Cl][Pt][Cl] [Cisplatin]
- Platinum content in the nucleus [1]: 0.6 ng Pt/10^6 cells
- EC50 [2]: 3000 nM

Compound: Cc1ccnc(-c2cc(C)ccn2)c1.Cc1ccnc(-c2cc(C)ccn2)c1.[Cl-].[Cl-].[Ru+2].c1csc(-c2ccc(-c3ccc(-c4nc5c6cccnc6c6ncccc6c5[nH]4)s3)s2)c1 [TLD-1433]
- MTD in zebrafish embryo [3]: 4.6 mM

Compound: [Ru+2].c1ccc(-c2ccccn2)nc1.c1ccc(-c2ccccn2)nc1.c1ccc(-c2ccccn2)nc1 [[Ru(bpy)3]^2+]
- 1O2 generation quantum yield Φ^refΔ [4]: 0.73
